Data set [1] deals with Sodium channel protein type 2 subunit alpha (Homo sapiens) (UniProt Q99250). The data set is described as follows: Inhibition of human voltage-gated sodium channel 1.2-mediated current expressed in HEK293 cells at -60 to +10 mV holding poteinitial at 1 uM after 5 mins by patch clamp electrophysiology. Type of data set: cell-based. In short, it runs like this: (§1)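 Whole-cell patch clamp at 20–22 °C. Pipette solution CsCl/BAPTA/MgATP, pH 7.4; bath NaCl 130 mM, pH 7.4. ≥75% series resistance compensation; cells held at −100 mV for 5 min. Currents evoked by 25 ms steps from −60 to +10 mV every 15 s. Compound from 100 mM DMSO stock, perfused 5 min, then washout. Tonic block taken as peak current with drug versus drug-free.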

For data set [2] the target is unchanged. Kind of data set: Inhibition of human voltage-gated sodium channel 1.2-mediated current expressed in HEK293 cells at -60 to +10 mV holding poteinitial at 10 uM after 5 mins by patch clamp electrophysiology. Type of data set: cell-based. In short, it runs like this: as §1
(In general: Patch clamp records ionic current or voltage across a cell membrane.)

The target is the same in data set [3]. Kind of data set: Reversible inhibition of human voltage-gated sodium channel 1.2-mediated current expressed in HEK293 cells at -60 to +10 mV holding poteinitial at 1 to 10 uM after 5 mins measured after drug washout by patch clamp electrophysiology. The class given is cell-based. An outline of the steps: as §1
Another data set has as its system CWR22R. The data set is described as follows: (§2) Cytotoxicity against human CWR22Rv1 cells assessed as cell death at 25 uM after 24 hrs by propidium iodide staining-based FACS analysis. Type of data set: functional. In short, it runs like this: (§3)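 CWR22Rv1 cells seeded at 300,000/well in RPMI 1640 with 10% FBS, 2.5 mM L-glutamine and penicillin-streptomycin at 37 °C, 5% CO2, then switched to serum-free RPMI overnight. Compounds from DMSO stock diluted in serum-free RPMI, applied in triplicate. After treatment, cells trypsinized, fixed in 70% ethanol, RNase-treated (5 μg/mL), stained with propidium iodide (50 μg/mL), DNA content read by flow cytometry.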

Data set [4] in a line: Cytotoxicity against human CWR22Rv1 cells assessed as cell death at 25 uM after 72 hrs by propidium iodide staining-based FACS analysis. The class given is functional, CWR22R. In short, it runs like this: as §3
Data set [5] concerns PC-3. Kind of data set: Antitumor activity against human PC3 cells xenografted in athymic BALB/c nude mouse assessed as reduction in tumor volume at 10 mg/kg, ip qd administered every other day for 24 days. Type of data set: functional. The arrangement: scale not given: the % may be the effect or the level left. To be noted: route intraperitoneal. An outline of the steps: (§4)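 Male athymic nude mice (18–22 g) given 3 × 10^6 PC3 cells subcutaneously in right axillary region; randomized one week later into four groups of 6. Compound from DMSO stock diluted in PEG 400/PBS (1:1), given ip once every other day; vehicle control group. Tumor size by caliper, volume = length × width × height/2. One-way ANOVA or ANOVA on ranks with Tukey/Dunn post hoc; mean ± S.E.M.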
Background: In xenograft studies the graft and the host belong to different species.

Data set [6] deals with PC-3. The data set is described as follows: Antitumor activity against human PC3 cells xenografted in athymic BALB/c nude mouse assessed as reduction in tumor volume at 10 mg/kg, ip qd administered every other day for 24 days measured on day 15. Also noted: dose 10 mg/kg. Type of data set: functional, organism-based. In short, it runs like this: as §4
Data set [7] in a line: as §2. The class given is functional, CWR22R. An outline of the steps:
as §3

Data set [8] deals with Sodium channel protein type 9 subunit alpha (Homo sapiens, UniProt Q15858). Kind of data set: Inhibition of human voltage-gated sodium channel 1.7 expressed in HEK293 cells assessed as changes in membranre potential after 45 mins by FRET analysis.
The target of data set [9] is T1, hERG (KCNH2) (Homo sapiens, UniProt Q12809). The data set is described as follows: Displacement of [35S]MK-0499 from human ERG at 0.3 uM after >90 mins by scintillation counting. To be noted: probe [35S]MK-0499. In short, it runs like this: (§5)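 Binding to membranes from HEK-293 cells stably expressing hERG, with 0.05 nM [35S]MK-499 in NaCl/KCl/HEPES buffer pH 7.4 with Mg2+ and Ca2+, 25 °C for >90 min. Filtered on BSA-presoaked GF/C plates, then scintillation counted. Five-point half-log titration, 0.3–30 μM. Percent inhibition relative to no-competitor control and 1 μM unlabeled MK-499; triplicate.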

The target of data set [10] is T1, hERG (KCNH2). The data set is described as follows: Displacement of [35S]MK-0499 from human ERG at 1 uM after >90 mins by scintillation counting. The conditions noted are these: probe [35S]MK-0499. An outline of the steps:
as §5

For data set [11], the target named is T1, hERG (KCNH2). Kind of data set: Displacement of [35S]MK-0499 from human ERG at 3 uM after >90 mins by scintillation counting. The conditions noted are these: probe [35S]MK-0499. In short, it runs like this:
as §5

Data set [12] concerns the target T1, hERG (KCNH2). Kind of data set: Displacement of [35S]MK-0499 from human ERG at 10 uM after >90 mins by scintillation counting. To be noted: probe [35S]MK-0499. In short, it runs like this: as §5
In data set [13] the target is T1, hERG (KCNH2). The data set is described as follows: Displacement of [35S]MK-0499 from human ERG at 30 uM after >90 mins by scintillation counting. To be noted: probe [35S]MK-0499. An outline of the steps: as §5

Each structure is given as a SMILES string. Active and inactive are the calls of the source. The rule behind the calls is not given here.

T1 sequence (Q12809 whole entry): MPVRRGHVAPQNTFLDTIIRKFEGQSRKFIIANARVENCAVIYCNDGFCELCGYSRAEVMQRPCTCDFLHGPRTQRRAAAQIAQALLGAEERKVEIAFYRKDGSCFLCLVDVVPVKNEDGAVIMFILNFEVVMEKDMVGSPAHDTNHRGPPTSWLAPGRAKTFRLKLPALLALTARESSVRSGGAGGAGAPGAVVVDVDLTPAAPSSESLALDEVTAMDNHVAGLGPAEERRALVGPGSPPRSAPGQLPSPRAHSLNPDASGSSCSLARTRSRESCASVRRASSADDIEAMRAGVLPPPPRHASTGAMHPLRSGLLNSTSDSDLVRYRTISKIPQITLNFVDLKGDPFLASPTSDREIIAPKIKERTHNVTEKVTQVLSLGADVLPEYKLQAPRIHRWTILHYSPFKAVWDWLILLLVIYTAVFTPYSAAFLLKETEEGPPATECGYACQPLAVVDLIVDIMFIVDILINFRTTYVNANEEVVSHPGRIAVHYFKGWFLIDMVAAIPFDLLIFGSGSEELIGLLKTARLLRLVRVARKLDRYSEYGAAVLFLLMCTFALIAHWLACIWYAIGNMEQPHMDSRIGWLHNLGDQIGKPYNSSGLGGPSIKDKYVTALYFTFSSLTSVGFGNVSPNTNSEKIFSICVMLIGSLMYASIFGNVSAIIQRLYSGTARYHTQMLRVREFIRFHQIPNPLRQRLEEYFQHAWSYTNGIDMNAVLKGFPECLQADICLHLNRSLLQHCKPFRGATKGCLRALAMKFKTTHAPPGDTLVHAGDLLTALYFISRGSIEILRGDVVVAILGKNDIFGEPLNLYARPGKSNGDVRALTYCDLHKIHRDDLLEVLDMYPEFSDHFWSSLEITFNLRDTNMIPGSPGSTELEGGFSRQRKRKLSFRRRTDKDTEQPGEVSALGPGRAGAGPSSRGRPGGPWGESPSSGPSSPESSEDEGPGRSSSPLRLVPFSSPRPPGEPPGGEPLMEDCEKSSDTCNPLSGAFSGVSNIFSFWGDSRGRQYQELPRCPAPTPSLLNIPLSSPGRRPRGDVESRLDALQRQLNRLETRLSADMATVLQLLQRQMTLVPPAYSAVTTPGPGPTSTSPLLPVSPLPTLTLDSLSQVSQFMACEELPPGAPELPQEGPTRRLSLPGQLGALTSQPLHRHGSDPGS
Sequence of Sodium channel protein type 2 subunit alpha (Homo sapiens) (Q99250 whole entry, looked up, the tested form may be a part): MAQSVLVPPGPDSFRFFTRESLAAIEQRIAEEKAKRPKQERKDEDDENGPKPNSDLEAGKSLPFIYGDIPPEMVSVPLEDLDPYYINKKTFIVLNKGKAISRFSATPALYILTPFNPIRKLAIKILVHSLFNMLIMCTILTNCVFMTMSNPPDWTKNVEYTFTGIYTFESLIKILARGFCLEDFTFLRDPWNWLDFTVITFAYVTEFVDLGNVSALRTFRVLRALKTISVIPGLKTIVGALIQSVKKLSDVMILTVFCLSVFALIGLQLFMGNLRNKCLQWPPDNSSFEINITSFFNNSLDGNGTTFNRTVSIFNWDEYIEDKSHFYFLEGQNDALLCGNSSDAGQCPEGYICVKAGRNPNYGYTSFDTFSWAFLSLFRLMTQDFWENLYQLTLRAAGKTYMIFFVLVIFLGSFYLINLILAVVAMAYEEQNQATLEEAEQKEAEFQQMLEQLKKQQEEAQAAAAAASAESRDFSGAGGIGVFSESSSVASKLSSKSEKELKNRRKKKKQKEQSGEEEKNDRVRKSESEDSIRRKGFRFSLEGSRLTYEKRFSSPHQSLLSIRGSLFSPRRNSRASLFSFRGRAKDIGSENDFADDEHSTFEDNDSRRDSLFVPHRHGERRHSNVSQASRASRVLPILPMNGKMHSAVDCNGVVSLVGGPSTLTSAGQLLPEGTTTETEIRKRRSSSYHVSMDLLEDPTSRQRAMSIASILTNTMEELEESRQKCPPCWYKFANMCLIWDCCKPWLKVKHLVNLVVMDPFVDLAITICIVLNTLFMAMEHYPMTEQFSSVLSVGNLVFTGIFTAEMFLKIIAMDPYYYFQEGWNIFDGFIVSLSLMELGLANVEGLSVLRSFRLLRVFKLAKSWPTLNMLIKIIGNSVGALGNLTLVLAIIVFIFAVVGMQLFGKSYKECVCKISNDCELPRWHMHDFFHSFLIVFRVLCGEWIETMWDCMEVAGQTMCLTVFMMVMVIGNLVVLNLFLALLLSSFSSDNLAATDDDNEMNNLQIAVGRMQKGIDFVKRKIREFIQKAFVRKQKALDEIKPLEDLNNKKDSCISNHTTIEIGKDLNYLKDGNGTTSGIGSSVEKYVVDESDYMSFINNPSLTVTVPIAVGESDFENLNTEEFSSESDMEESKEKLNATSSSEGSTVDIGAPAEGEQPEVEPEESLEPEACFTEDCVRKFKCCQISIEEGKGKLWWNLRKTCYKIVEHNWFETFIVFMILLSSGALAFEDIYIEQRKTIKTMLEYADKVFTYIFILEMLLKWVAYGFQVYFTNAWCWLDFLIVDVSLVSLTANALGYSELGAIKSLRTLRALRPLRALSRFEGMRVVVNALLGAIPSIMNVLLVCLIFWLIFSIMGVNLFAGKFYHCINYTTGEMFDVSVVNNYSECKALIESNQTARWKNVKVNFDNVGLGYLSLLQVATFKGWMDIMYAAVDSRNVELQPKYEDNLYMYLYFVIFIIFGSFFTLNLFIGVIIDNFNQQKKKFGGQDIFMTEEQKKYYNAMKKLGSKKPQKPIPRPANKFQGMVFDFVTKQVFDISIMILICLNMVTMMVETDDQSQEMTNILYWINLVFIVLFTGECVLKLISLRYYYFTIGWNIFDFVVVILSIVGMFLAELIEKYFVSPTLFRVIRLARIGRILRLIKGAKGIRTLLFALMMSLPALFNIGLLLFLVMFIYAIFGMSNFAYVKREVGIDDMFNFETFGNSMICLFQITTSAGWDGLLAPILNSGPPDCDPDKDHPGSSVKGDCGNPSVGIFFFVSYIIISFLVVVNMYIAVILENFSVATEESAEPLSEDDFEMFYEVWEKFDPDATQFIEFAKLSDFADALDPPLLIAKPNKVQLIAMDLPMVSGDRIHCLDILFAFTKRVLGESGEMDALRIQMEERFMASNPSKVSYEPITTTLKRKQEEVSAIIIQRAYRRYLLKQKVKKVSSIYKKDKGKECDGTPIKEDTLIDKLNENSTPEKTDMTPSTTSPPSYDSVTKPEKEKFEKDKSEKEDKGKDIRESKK
Sequence of Sodium channel protein type 9 subunit alpha (Q15858 whole entry): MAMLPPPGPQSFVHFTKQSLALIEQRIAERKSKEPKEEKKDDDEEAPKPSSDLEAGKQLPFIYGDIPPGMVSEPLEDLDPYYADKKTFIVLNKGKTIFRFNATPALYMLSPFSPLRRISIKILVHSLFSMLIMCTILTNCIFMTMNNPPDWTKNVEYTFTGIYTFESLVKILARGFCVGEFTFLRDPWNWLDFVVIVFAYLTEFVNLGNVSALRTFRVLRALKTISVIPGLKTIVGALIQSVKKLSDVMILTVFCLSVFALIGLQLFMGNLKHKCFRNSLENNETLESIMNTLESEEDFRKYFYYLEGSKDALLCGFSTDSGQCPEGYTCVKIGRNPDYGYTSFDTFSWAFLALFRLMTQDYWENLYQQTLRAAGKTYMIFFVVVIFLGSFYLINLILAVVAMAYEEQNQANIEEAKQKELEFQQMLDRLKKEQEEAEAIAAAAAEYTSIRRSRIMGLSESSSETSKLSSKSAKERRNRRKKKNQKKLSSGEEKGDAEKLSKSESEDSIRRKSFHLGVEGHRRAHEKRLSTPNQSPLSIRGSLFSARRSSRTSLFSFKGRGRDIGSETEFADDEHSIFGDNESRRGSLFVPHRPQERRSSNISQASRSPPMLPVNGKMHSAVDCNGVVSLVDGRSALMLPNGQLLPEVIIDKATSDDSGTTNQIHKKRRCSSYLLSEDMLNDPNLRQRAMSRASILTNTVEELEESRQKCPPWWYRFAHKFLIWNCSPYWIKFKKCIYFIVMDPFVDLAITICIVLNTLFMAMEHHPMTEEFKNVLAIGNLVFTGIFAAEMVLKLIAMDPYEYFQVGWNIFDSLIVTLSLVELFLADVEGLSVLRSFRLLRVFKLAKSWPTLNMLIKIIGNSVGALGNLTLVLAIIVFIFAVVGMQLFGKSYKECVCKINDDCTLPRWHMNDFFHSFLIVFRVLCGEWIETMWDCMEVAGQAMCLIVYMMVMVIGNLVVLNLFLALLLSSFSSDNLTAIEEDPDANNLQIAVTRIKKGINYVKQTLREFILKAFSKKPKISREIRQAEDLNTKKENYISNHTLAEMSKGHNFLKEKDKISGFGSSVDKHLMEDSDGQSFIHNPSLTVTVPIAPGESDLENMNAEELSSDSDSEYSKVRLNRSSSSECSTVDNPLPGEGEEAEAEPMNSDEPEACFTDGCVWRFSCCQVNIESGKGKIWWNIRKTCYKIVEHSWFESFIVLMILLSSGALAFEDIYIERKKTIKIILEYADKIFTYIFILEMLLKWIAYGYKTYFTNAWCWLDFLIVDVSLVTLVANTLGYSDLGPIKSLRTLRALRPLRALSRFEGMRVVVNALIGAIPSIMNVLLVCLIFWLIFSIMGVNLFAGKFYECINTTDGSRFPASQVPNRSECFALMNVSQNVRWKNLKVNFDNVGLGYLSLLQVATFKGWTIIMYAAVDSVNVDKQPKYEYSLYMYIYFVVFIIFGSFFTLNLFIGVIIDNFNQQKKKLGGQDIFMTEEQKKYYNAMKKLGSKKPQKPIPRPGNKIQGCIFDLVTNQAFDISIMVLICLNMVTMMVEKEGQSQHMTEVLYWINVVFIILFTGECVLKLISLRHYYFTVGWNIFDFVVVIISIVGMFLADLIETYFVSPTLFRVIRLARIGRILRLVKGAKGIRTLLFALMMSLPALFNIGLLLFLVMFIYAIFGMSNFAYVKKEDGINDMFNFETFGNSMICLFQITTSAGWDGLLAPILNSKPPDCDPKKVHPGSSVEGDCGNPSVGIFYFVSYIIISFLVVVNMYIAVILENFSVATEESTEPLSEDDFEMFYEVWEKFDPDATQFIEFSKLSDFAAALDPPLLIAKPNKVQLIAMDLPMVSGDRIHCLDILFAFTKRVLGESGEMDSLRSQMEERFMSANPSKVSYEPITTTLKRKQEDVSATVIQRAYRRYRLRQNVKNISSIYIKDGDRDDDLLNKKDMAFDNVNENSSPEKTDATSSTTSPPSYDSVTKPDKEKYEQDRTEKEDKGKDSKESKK

By inhibition is commonly meant the percentage by which the read-out fell short of the control. For the compound `CCCCCCC[C@@](O)(C(N)=O)c1cccc(Cl)c1`, the inhibition in [1] was found to be 34.9%; in data set [2], 91.5%. Also, the inhibition entry in data set [3] is “Active”. Further, the outcome in the data set with CWR22R and in the data set with PC-3 [6] was Active. Besides, the Activity in [4] is given as 40%; in the data set with PC-3 [5], 62%.
In the case of `CCCCCCC[C@](O)(C(N)=O)c1cccc(Cl)c1`, the values for the inhibition in data set [1] and in [2] were 67.4% and 94.3%, respectively. The inhibition entry in data set [3] was “Active”. Further, the Activity in data set [7] came to 25%; in [4], 60%; with PC-3 [5], 62%. Moreover, the outcome with PC-3 [6] was Active.
The IC50 is the concentration at which inhibition is half-maximal. Turning to `CCCCCCCC(O)(C(N)=O)c1cccc(Cl)c1` (racemic), in data set [8], the IC50 is 1810 nM. Also, the results for the inhibition in data set [1] and in [2] were 31.9% and 87%, respectively. The inhibition entry in data set [3] is “Active”. This compound came in with an inhibition at […], 0.3 µM at hERG (KCNH2) [9] of 15%. The inhibition at […], 1 µM on hERG (KCNH2) [10] came out at 17%. This compound came in with an inhibition at […], 3 µM at hERG (KCNH2) [11] of 15%. The same compound showed an inhibition at […], 10 µM on hERG (KCNH2) [12] of 51%. Further, on hERG (KCNH2) [13], the inhibition at […], 30 µM is 78%. The result with CWR22R and in the data set on PC-3 [6] was Active. Besides, the Activity in [4] is 25%; in the data set on PC-3 [5], 62%.

(Values after ChEMBL document CHEMBL1955838, “Asymmetric synthesis and evaluation of a hydroxyphenylamide voltage-gated sodium channel blocker in human prostate cancer xenografts” (Bioorg Med Chem, 2012).)
